Results from different studies.
Each line is one published result; the experiments were not run side by side.
Target: Protein kinase C theta type (PRKCQ, Homo sapiens, UniProt Q04759)

SMILES	assay	setting	remaining binding [%]
Nc1c(C(=O)NCc2ccc(C(=O)NCCCC3CCCCC3)cc2)cnn1-c1ccccc1	cell-free assay, competition with immobilised ligand	0.1 µM	100
O=C(Nc1c[nH]nc1C(=O)NC1CCNCC1)c1cc(F)cc(F)c1	binding, competition with immobilised ligand	1 µM	100
O=C(c1ccc(Nc2ncc(Cl)c(-c3ccc(Cl)s3)n2)cc1)N1CCC(N2CCCC2)CC1	binding, competition with immobilised ligand	1 µM	60
Cc1cc(NC(=O)c2cccc(S(F)(F)(F)(F)F)c2)cc(-n2ccn3nc(-c4cccnc4)cc23)c1	cell-free assay, competition with immobilised ligand	1 µM	60.3
COc1ccnn2ncc(-c3ccnc(N(C)C)n3)c12	binding	1 µM	81
O=C(NCCCN1CCOCC1)c1ccc(Nc2ncc(Cl)c(-c3ccc(Cl)s3)n2)cc1	binding, competition with immobilised ligand	1 µM	100
CO[C@H]1CC[C@H](CNc2ccc(S(=O)(=O)NC(=O)c3ccc(N4CCN(CC5=C(c6ccc(Cl)cc6)CC(C)(C)CC5)CC4)cc3Oc3cnc4[nH]ccc4c3)cc2[N+](=O)[O-])CC1	cell-free assay, competition with immobilised ligand	1 µM	89
Cc1cnc(Nc2ccc(C(=O)N3CCC(N4CCCC4)CC3)cc2)nc1-c1cc2ccccc2s1	binding, competition with immobilised ligand	1 µM	27
CN(c1ccnc(CNc2nc(Nc3ccc4c(c3)CC(=O)N4)ncc2C(F)(F)F)n1)S(C)(=O)=O	cell-free assay, competition with immobilised ligand	1 µM	55
CN(c1nccc(-c2cnn3ncccc23)n1)C1CC1	binding	1 µM	100
COc1ncc2cc3ccccc3nc2c1C#N	cell-free assay, competition with immobilised ligand	5 µM	94
c1cncc(-c2cccc(Nc3nccc(NC4CCCCC4)n3)c2)c1	binding, competition with immobilised ligand	10 µM	8.3
O=C(NC[C@@H]1[C@H]2CN(C(=O)OCc3cc(C(F)(F)F)cc(C(F)(F)F)c3)C[C@@H]12)c1ccc2[nH]nnc2c1	cell-free assay, competition with immobilised ligand	1 µM	100
COc1cnc(Nc2cccc(S(N)(=O)=O)c2)nc1N1CCN(c2ccccc2)C(=O)C1	binding, competition with immobilised ligand	1 µM	100
CN(CCCC(F)(F)F)c1nccc(-c2cnn3ncccc23)n1	binding	1 µM	100
CNC(=O)[C@@H]1CC[C@@H](n2c(-c3ccc4cnccc4c3)nc3ccc(C(=O)NCc4cccc(C(N)=O)c4)cc32)C1	binding, competition with immobilised ligand	1 µM	63
CN(C)c1ncc(F)c(-c2cnn3ncccc23)n1	binding	1 µM	100
Nc1ncc2c(n1)-c1c([nH]c3ccc(C#CC4CC4)cc13)CCCC2	binding, competition with immobilised ligand	1 µM	98
C[C@@H]1CCN(c2nccc(-c3cnn4ncccc34)n2)C1	binding	1 µM	67
C[C@@H](c1ccc(-n2cnc3c(N)ncnc32)cc1)N1CCc2nn(C)c(Cc3ccccc3)c2C1=O	binding, competition with immobilised ligand	0.1 µM	100
N[C@@H]1CCN(c2nccc(-c3cnn4ncccc34)n2)C1	binding	1 µM	100
CS(=O)(=O)N1CCCC(NC(=O)[C@H](CCC2CCCCC2)NC(=O)c2ccc(CNc3ncnc4c3nnn4-c3ccccc3)cc2)C1 (stereo partly shown)	cell-free assay, competition with immobilised ligand	0.1 µM	90
